These results are taken from the RNAGym collection of RNA variant scans (doi:10.1126/science.aae0568).

To fix the notation:
B1: tRNA (parent)
chain: GUUCCGUUGGCGUAAUGGUAACGCGUCUCCCUCCUAAGGAGAAGACUGCGGGUUCGAGUCCCGUACGGAACG

Fewer inactive variants are shown than the library holds. Where only a bound is given, the exact number is not on record here.

This series covers variants of B1. The series can be described thus: yeast fitness relative to wild type (ratio to wild type); higher = fitter; tRNA-Arg(CCU), competitive growth, 37 C, YPD. A digest of the protocol:
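Variants of the tRNA-Arg(CCU) gene, chemically synthesised with a 3% per-site mutation rate at 69 sites, were placed at the native genomic locus in Saccharomyces cerevisiae. The pooled strains were competed in YPD at 37°C for 24 hours in six parallel replicates. Gene amplicons from the start population and from each end population were read by 100-nucleotide paired-end sequencing. Darwinian fitness relative to wild type came from changes in genotype frequencies; genotypes needed ≥ 100 starting reads, and estimates < 0.5 were set to 0.5.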
Regarding U7A A36G A40U C46G, the yeast fitness is at most 0.5. For C4G A45C A69U, the yeast fitness came out at 0.789. Consider C24G A42U G68A, for which the yeast fitness is at most 0.5. As for C29G C61A C62U, the figure is at most 0.5.

For the variant C4A U19C U35C, the yeast fitness was determined as 0.685. The figure for A37U A57C G58A A69U A70C is 0.542; for A15G C61A it is 0.589; for C5A U8C A21G A45C G56C it is 0.554. With C27G A57C C62U, the yeast fitness came to 0.511. Turning to C4U A20G C24U, the yeast fitness came out at 0.624. As for G25A A37G, the yeast fitness came to 0.699. For the variant U2A A42G C61U G63A, the yeast fitness was at most 0.5. For the variant C24G U53A, the yeast fitness was 0.533. As to G23A A37G, the yeast fitness worked out at 0.57. With C4U C5A C60G, the yeast fitness was at most 0.5. Consider C5G A65G, for which the yeast fitness worked out at 1.

Consider C4A U8A G17C C31U, for which the yeast fitness stood at 0.558. As for G9A U64A, the yeast fitness worked out at 0.811.

Regarding C4A C30A A37C G58A A70U, the yeast fitness is at most 0.5. As for C5U G12A C22U C33U, the yeast fitness is at most 0.5. With G9C U13C, the yeast fitness stood at 0.626. The figure for C33U C34G C62A is at most 0.5.

Turning to A21C G39C A42U G48C, the yeast fitness was at most 0.5.

As to G23A G52A G63A, the yeast fitness was at most 0.5. U13A C49G: the yeast fitness was found to be 1.01. In the case of U19A A43U A69U, the yeast fitness came to 0.85. Turning to A14U A21C C22U C33G A57U C60G G68C, the yeast fitness is at most 0.5. Take C24G G56A: the yeast fitness is 0.618.

Consider G10A G17A C66G, for which the yeast fitness stood at 0.623. On to C4A U16G, for which the yeast fitness is 0.651. For the variant C5G C22G U28A C31G C55A G68C, the yeast fitness amounted to 0.551. Consider G18A U53A C66U, for which the yeast fitness is at most 0.5. On to U26G A45U, for which the yeast fitness stood at 0.789. The figure for U3C C55G is 0.619; for C49G U54A it is 0.637; for G12C A15G C34A G63C A70C it is 0.641.

In the case of U16G C22G C34G G50C A69U, the yeast fitness was determined as 0.528. Consider C4G C11A A42U, for which the yeast fitness is at most 0.5.

For the variant G6C A43G, the yeast fitness was determined as 0.851. For the variant C30A G67A, the yeast fitness is 0.822.

With U8C G44C, the yeast fitness turned out to be 0.911. In the case of C5U G17C C30A A57C, the yeast fitness is at most 0.5. Turning to A20G U64A, the yeast fitness turned out to be 0.902. For the variant G56C A57G G68U, the yeast fitness is at most 0.5. In the case of A42U A43U A57G A70U, the yeast fitness was 0.574.

Consider C49U C55U C61U, for which the yeast fitness came out at 0.559. The figure for U28A C49G is 0.818; for G12C C66G it is 0.657. U2C A14G: the yeast fitness was 0.863. As for C5G U13A C22G C27U C29G A40U U54C C61G, the yeast fitness is at most 0.5.

On to C11U U47C G48A G56A, for which the yeast fitness is at most 0.5. With U3A C27G C31U C33U A42C C49U, the yeast fitness was at most 0.5.

As to A36G C60U A70U, the yeast fitness was at most 0.5. Consider U35G A43C, for which the yeast fitness came to 0.583. G9C C31A C49G: the yeast fitness turned out to be 0.574. For A14G C29U G41A U54G A69U, the yeast fitness is 0.621. In the case of A15C U28A C34G A37G A43U, the yeast fitness was at most 0.5.

As to C22U C62A, the yeast fitness turned out to be 0.856.

As to C27G C33U A69C, the yeast fitness is 0.544. Turning to U13C C31U G41C C61U, the yeast fitness was determined as 0.53.

Turning to A37U G51A G52C U59C, the yeast fitness is 0.619.

On to C60U A65G, for which the yeast fitness came out at 0.86. As for A21G C34U, the yeast fitness came to 0.701.

Take C5G C29A G56A: the yeast fitness was found to be 0.615. Take C4G U8A G12A: the yeast fitness came to 0.6. As for A14G U32A C62U, the yeast fitness was at most 0.5.

With C27G U28C A45C G48A C55A, the yeast fitness worked out at 0.601. Take U2C G10C G51A C60U G67A: the yeast fitness was at most 0.5. As for C4U C22A C27U A69U, the yeast fitness is 0.512.

For the variant C11G G12C A20G A43G A45C G67A, the yeast fitness was at most 0.5.

Turning to C27U U28G A40C C46A C49U, the yeast fitness was determined as 0.995. Take C33G C34G A43G C46G: the yeast fitness was at most 0.5. For U7G C55U, the yeast fitness came out at 0.855.

Regarding G12A C33A A40G A70U, the yeast fitness was at most 0.5. On to C22U U32G C34U A40G C66U, for which the yeast fitness was found to be 0.647. On to U8A G44A C60U G67C, for which the yeast fitness amounted to 0.576.

Regarding A20G U54G, the yeast fitness was 0.524. Regarding U32A G38A A57U, the yeast fitness worked out at 0.557. For the variant C5A G67A, the yeast fitness stood at 0.933.

For the variant C11A A45C C55U, the yeast fitness came out at 0.517. Consider U19C G23A A37C, for which the yeast fitness was at most 0.5. As to C24A A69C, the yeast fitness was 0.724.

Take G10A G23C C29U A36C C49G: the yeast fitness is 0.53. G17C C24A A69C: the yeast fitness amounted to 0.553. As for G23A G50C, the figure is 0.58. Take C22A C30A C33U C61G C62U: the yeast fitness is at most 0.5. With C55A A57G, the yeast fitness came out at 0.671. As to C5U U19A G25C C29A A43U, the yeast fitness is at most 0.5. The figure for C4G C22G C29A A65C is at most 0.5; for U3C G6C A14U G25A G38A U47A A69C it is at most 0.5. For U26C A36U A40U, the yeast fitness was found to be 0.603. Regarding A37G A40U C55A, the yeast fitness came out at 0.829. Turning to C22A G67C, the yeast fitness came out at 0.701. For the variant C5U C11U U32C C49U, the yeast fitness was 0.537. Consider U2C U8A G17C G38A G56C C61A, for which the yeast fitness was at most 0.5. The figure for C11A G68C is 0.656. As for C27A U28G U64C, the yeast fitness was at most 0.5. With C27G C31A C33G C49U G58C, the yeast fitness was at most 0.5.

On to C5A C24G C62A, for which the yeast fitness is at most 0.5. The figure for A36C A57C C61U A69C is at most 0.5. On to C31A G44A A57C G68C, for which the yeast fitness was found to be 0.753. The figure for C30U U35C G51U C61U is at most 0.5; for C4U C31G it is 0.868; for A20C C33U G38C it is at most 0.5. The figure for A15G G58A is 0.909. As to G23C C31G G44C U47A C66U A69C, the yeast fitness was at most 0.5. In the case of A14U C30A A43C G63A, the yeast fitness was at most 0.5.

With C22G C27G A45U C49U A57G A70G, the yeast fitness was at most 0.5. On to C4G G9C G41A C61U, for which the yeast fitness was at most 0.5. For C4A G38C C55G A69C, the yeast fitness was at most 0.5. As for G38U G67C, the yeast fitness was 0.772.

For the variant C27U G44A C49U G52A A57C, the yeast fitness was at most 0.5. For the variant A14G G50A, the yeast fitness turned out to be 0.907. C5A C24U C46A: the yeast fitness was 0.519.

A21G G23C U28A: the yeast fitness was at most 0.5.

As for C33G A40C, the yeast fitness stood at 0.697.

In the case of G6C A15C, the yeast fitness was found to be 0.689. On to U3C A15G G25C C66G, for which the yeast fitness is at most 0.5. With C30U A43C U54A, the yeast fitness turned out to be 0.611. As for C4A A15G C31U C33U, the figure is at most 0.5; as for A20G U28G A69U, at most 0.5; as for U13A A37C A43U G50C A57G, at most 0.5.

Take U13G G48A A65U: the yeast fitness stood at 0.654. As for C4G U8G G9A C11U C34G C61A, the figure is at most 0.5. For U7A A14G A21C U47A G48A, the yeast fitness is at most 0.5. With G41A, the yeast fitness was 1.

A15C C30U A42U C49G: the yeast fitness was at most 0.5. On to A15G C30G C31A, for which the yeast fitness is at most 0.5. As to C34A G51C, the yeast fitness was at most 0.5. With C5G G9C A57U, the yeast fitness is at most 0.5. The figure for G6C G41C C49G U59G G63A C66U is 0.54; for U2C A37U G48A C61U it is at most 0.5. As for A15G C31U U35C, the figure is 0.609; as for C5U C11A A40G C55A C66A, at most 0.5; as for A21G G63C, 0.73.

With A21C C55G, the yeast fitness was at most 0.5. On to G9A C24A C66A, for which the yeast fitness was at most 0.5.

Regarding C27A A40G A42U C61G, the yeast fitness was at most 0.5. With A15G C55G, the yeast fitness is 0.641. With G41A C55U, the yeast fitness was determined as 0.885. As for C11A A15G A20G C24U A37C G50A G67C, the figure is at most 0.5. On to C4U G12A A20G C22U C55U A65U, for which the yeast fitness was 0.53.

With C34U A36G A45U U64A, the yeast fitness was at most 0.5. Regarding G12A G25A G67A, the yeast fitness turned out to be 0.625. As for C5G C11U A37C A57G, the yeast fitness was at most 0.5. The figure for G12C G56C G58C is at most 0.5.

With G6A A15U A20U G38C, the yeast fitness is at most 0.5. As for C24G G68C A70C, the figure is 0.578; as for C29U A37C A65C, at most 0.5; as for A15U G44A, 0.65. A14G G68U A70U: the yeast fitness was at most 0.5. Consider C30G C33G C49G C61G, for which the yeast fitness turned out to be 0.538. Take G6A G12C: the yeast fitness turned out to be 0.855. C4A A45G: the yeast fitness amounted to 0.808. Regarding G6A G67A, the yeast fitness is 0.872. As to A20G G48A A70G, the yeast fitness is 0.803. For the variant G6C C46G, the yeast fitness came to 0.823.

With A15U C22U C33G G50A, the yeast fitness is at most 0.5. Take U16C C22U G68C: the yeast fitness is at most 0.5.

As to C22U A65C, the yeast fitness stood at 0.708. As to U7A G18C C27A C31G A43G, the yeast fitness was at most 0.5. Take A21U C29G G58A: the yeast fitness was at most 0.5.

In the case of C34U G58C A70C, the yeast fitness was at most 0.5. Take U2A C4A G6A C29G A57G: the yeast fitness was at most 0.5.

As for U8C C24G G25A A43G, the yeast fitness was at most 0.5. Turning to G17C U19C, the yeast fitness is 0.785.

For the variant U8A G39C A43G, the yeast fitness came out at 0.605.
